Hits are enriched below; roughly 1.5% of the tested compounds scored in any of these assays.
Jurkat NFkB inh – inhibitors of the PMA/ionomycin-induced NF-kB reporter in Jurkat cells; AID 435003; 0.53% of 330,000 active; inhibition, % at 4 µM; PMA/ionomycin-induced NF-kB luciferase reporter, luminescence; in the data active = inhibition above about 50%
JMJD2C inh – inhibitors of human GASC-1 (JMJD2C) demethylase; Q9H3R0; GST-JMJD2C(1-420) H3K9me3 demethylation, DELFIA europium; inhibition, % at 2.35 µM; 0.069% of 330,000 active;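 active = more than half of a compound's replicate wells show inhibition beyond 50%, single wells judged on their own value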;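 note: signal counts dimethyl H3K9 product captured on neutravidin plate; 0% = median of DMSO wells and 100% = 0.3 times that DMSO median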
Target sequence (Q9H3R0 1-420 limits assumed): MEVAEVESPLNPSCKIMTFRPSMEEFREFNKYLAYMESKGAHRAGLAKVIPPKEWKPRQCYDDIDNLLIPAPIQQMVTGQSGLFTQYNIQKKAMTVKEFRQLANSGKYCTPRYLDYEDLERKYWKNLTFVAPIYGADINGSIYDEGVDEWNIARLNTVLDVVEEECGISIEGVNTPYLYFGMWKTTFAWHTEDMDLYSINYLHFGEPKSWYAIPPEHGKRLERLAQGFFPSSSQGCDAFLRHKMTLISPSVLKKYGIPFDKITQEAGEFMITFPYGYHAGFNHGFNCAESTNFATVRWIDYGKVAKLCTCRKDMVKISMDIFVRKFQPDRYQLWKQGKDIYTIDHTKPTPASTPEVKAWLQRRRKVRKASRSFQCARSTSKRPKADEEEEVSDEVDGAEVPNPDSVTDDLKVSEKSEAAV
NR2E3 ag-1 – agonists of human NR2E3 nuclear receptor. 0.35% of 360,000 active. AID 602229. Q9Y5X4. CHO-S Gal4-NCOR/VP16-NR2E3 two-hybrid, luciferase. inhibition of corepressor binding, % at 3.98 µM;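 active = inhibition above the mean of all tested compounds plus 3 SD, cut at about 70% in these data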;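 note: 0% = DMSO with NR2E3 transfected cells and 100% = cells lacking NR2E3 construct; higher means lower luciferase signal from less NR2E3 corepressor binding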
NR2E3 ag-2 – activates human photoreceptor nuclear receptor NR2E3; GST-NR2E3/biotin-RetCOR TR-FRET, 1536-well; 0.12% of 320,000 active; Q9Y5X4; inhibition of corepressor binding, % at 4.78 µM;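 active = percent inhibition above the cutoff of mean plus 3 SD of all tested compounds, set per screening campaign, cut at about 20% in these data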;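 note: 0% = DMSO wells and 100% = biotin wells as full block of FRET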
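system = GST-tagged NR2E3 plus biotinylated RetCOR corepressor | input = 1.35 nM GST-NR2E3 | also added = 7 nM biotin-RetCOR | schedule = 5 h incubation at 4 °C | measured by = TR-FRET with europium anti-GST and streptavidin-D2, 340 nm excitation | read-out = percent loss of FRET ratio relative to control wells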
GalR3 antagonist – human GalR3 antagonism | O60755 | HEK293 GalR3-CNG cAMP membrane potential fluorescence; galR3 body fused to GalR1 C-terminus | inhibition, % at 3 µM | 0.44% of 360,000 active | AID 651719;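 active = inhibition above the screen-wide average plus 3 SD, cut at about 13% in these data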;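 note: forskolin and galanin both at EC90 stimulate the cells; cAMP rise reported by CNG channel membrane potential dye signal; 0% = forskolin plus galanin with DMSO and 100% = forskolin alone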
Target sequence (O60755 1-299 limits assumed): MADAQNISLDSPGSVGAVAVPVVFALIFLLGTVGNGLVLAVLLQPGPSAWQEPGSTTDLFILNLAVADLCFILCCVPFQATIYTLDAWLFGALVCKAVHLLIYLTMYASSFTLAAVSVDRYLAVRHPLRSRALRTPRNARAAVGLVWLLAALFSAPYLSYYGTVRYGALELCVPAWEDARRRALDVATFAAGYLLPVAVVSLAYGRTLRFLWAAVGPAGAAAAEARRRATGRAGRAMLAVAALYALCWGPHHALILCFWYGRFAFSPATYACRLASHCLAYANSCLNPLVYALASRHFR
697 NFkB inh – lowers PMA/ionomycin-induced NF-kB signal in 697 B cells. 697 B-cell NF-kB luciferase reporter, 16 h. 0.33% of 330,000 active. inhibition, % at 4 µM; in the data active = inhibition above about 35%
Jurkat NFkB conf – lowers PMA/ionomycin-induced NF-kB signal in Jurkat cells | AID 435020 | 27% of 2,700 active | Jurkat NF-kB luciferase, 16 h | inhibition, % at 4 µM | shares compounds with Jurkat NFkB inh;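 active = inhibition reaching about 45% at 4 µM in either replicate, limit read from the data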;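 note: plate controls were PMA/ionomycin stimulated DMSO wells for no effect and unstimulated DMSO wells for full effect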
An asterisk follows results filed as active; . = no result shown.

SMILES	Jurkat NFkB inh	JMJD2C inh	NR2E3 ag-1	NR2E3 ag-2	GalR3 antagonist	697 NFkB inh	Jurkat NFkB conf
Nc1nc(-c2ccccc2)nc2sc3c(c12)CCCC3	-162.0	-2.6	-164.4	-1.7	-1.1	-244.3	-155.8
CCN(CCCNC(=O)Cn1ncc2c([nH]c3ccc(C)cc32)c1=O)c1ccccc1	-11.0	0.7	-15.5	0.6	-0.5	-24.2	.
O=c1c2cc(F)ccc2sn1-c1ccc(F)cc1	-10.7	5.5	46.4	0.8	.	-8.5	.
Cc1ccc(OCC(=O)Nc2ccc(NC(=O)c3ccccc3)c(C)c2)cc1	1.4	-3.0	-9.1	.	-1.4	18.8	.
O=C(O)/C=C/c1cn(-c2ccccc2)nc1-c1cc2ccccc2oc1=O	-164.2	-7.4	-146.1	-1.8	-6.1	-154.4	-95.3
O=C(Nc1cccc(C(=O)O)c1)/C(=C\c1ccc2c(c1)OCO2)NC(=O)c1ccccc1Cl	6.6	-8.7	-11.1	2.0	-3.3	4.8	.
C[C@@H](CO)NC(=O)c1ccc2c3n(nc2c1)-c1ccc(Cl)cc1CO3	-61.5	-3.7	-121.9	-1.8	-1.6	-97.1	.
Cc1cccc(OCC(=O)Nc2ccc(C(=O)Nc3ccccc3C(=O)O)cc2)c1C	1.0	12.7	-4.7	4.8	3.1	-9.5	.
CC(C)NCC(O)Cn1c2c(c3ccccc31)CCc1c-2cnn1-c1ccccc1 (stereo not drawn)	58.5*	-17.0	-5.1	-3.4	0.3	-164.7	-12.3
COc1cc(NC(=O)c2cc(-c3ccccc3)on2)cc(OC)c1OC	-1.8	0.6	-17.1	-2.6	-10.4	-10.5	.
Cc1cc(C)c(S(=O)(=O)N2CCCOC2CNC(=O)C(=O)NCCc2c[nH]c3ccccc23)c(C)c1 (stereo not drawn)	7.6	8.0	11.8	-0.2	-2.8	-5.7	.
COc1ccc2nc(NC(=O)c3ccc4ncsc4c3)sc2c1	-150.6	-5.0	-111.8	5.8	.	-203.4	-48.3
Cc1ccnc(NC(=S)NC(=O)c2cccs2)c1	-201.0	-3.6	-91.6	1.3	-2.0	-181.4	-82.6
CC(=O)OC1COC(OC2C(O)C(C)OC(OC3C(OC4CCC5(C)C(CCC6(C)C5CC=C5C7CC(C)(C)CCC7(C(=O)O)CCC56C)C4(C)CO)OCC(O)C3O)C2O)C(O)C1OC(C)=O (stereo not drawn)	4.4	2.4	.	1.5	.	3.8	.
Cc1ccc(OCC(=O)c2cc(C)n(C)c2C)c([N+](=O)[O-])n1	-54.4	-3.4	26.3	-0.8	-1.5	-27.9	.
O=C(CC(Nc1ccccc1)c1ccccc1)C1CC1 (stereo not drawn)	-6.5	-1.7	-14.0	-1.0	5.9	1.4	.
O=C(Nc1ccc(Br)cc1)NC1CCCCCCC1	-178.7	-19.5	-137.7	-1.8	-0.2	-218.9	-81.4
Nc1ccc(N=Nc2ccccc2)c2cccnc12	84.5*	-1.3	-36.5	-1.9	-7.7	-85.1	-1.9
O=C(/C=C/c1cccs1)N1CCc2ccccc21	-161.0	-2.0	-179.8	0.7	-3.7	-193.5	-102.3
COCCN(Cc1ccc(F)cc1)C(=O)c1cc2ccccc2oc1=O	4.9	6.7	-4.3	.	-3.2	6.0	.
NNC(=O)c1n[nH]c(=O)c2ccccc12	-9.0	3.0	-31.1	1.9	-0.8	8.9	.
CCCNC(=O)c1ccccc1NS(=O)(=O)c1ccc(OC)c(OC)c1	19.9	3.2	12.7	-1.8	-5.3	4.4	.
Cc1nn(-c2ccccc2)c(Cl)c1C(=O)NNC(=O)c1ccccc1O	-17.6	18.0	-5.8	1.2	-0.3	-25.2	.
Cc1ccccc1-c1noc(C(C)NC(=O)c2ccco2)n1 (stereo not drawn)	10.9	-15.9	-30.8	-4.1	-8.2	15.4	.
Cc1ccc(C(=O)Nc2cccc(C(=O)O)c2)cc1	73.0*	15.4	.	2.6	-3.1	17.0	59.9*
SMILES	Jurkat NFkB inh	JMJD2C inh	NR2E3 ag-1	NR2E3 ag-2	GalR3 antagonist	697 NFkB inh	Jurkat NFkB conf
C(=N\Nc1nc(-c2ccccn2)nc2ccccc12)/c1ccccc1	101.0*	2.8	.	2.3	.	-29.7	15.4
CCc1ccc(/C=N/NC(=O)c2cc(-c3ccncc3)nc3ccccc23)s1	63.4*	-5.6	-31.1	-0.8	-2.5	-74.8	49.8*
COCC(=O)N1CCC(Oc2ccc(C(=O)N(C)C(C)c3ccon3)cc2)CC1 (stereo not drawn)	-11.3	-4.7	-7.0	3.5	-0.2	-1.9	.
COc1cc(C2c3cc4c(cc3C(OC3OC5COC(c6cccs6)OC5C(O)C3O)C3COC(=O)C23)OCO4)cc(OC)c1O (stereo not drawn)	79.9*	-0.3	11.8	2.0	-2.3	-35.5	94.2*
O=C(Nc1ccc(OC(F)F)c(Cl)c1)c1ccccn1	-175.9	-2.7	-120.2	-2.3	-8.8	-159.5	-96.2
COc1cc(CC(=O)OCC(=O)c2ccc3c(c2)OCCO3)cc(OC)c1OC	60.7*	-4.0	13.9	1.4	-2.0	0.7	37.8
CCOc1ccc(Br)cc1C1=CC(=O)C[C@H](c2ccc(OC)cc2)C1	64.9*	-1.7	-4.5	2.8	-5.5	-53.1	47.2
COc1ccc2nc(Nc3ccccc3OC)sc2c1	-194.7	7.2	-100.8	-1.8	5.0	-191.4	-122.7
Cc1cc(/C=C(\C#N)C(=O)Nc2ccccc2F)c(C)[nH]1	-190.8	-1.0	-103.5	-0.5	-7.0	-128.2	-5.0
COCCOC(=O)c1[nH]c2c(c1C)C(=O)CC(c1ccc(F)cc1)C2 (stereo not drawn)	46.2	2.7	-50.8	1.2	-1.7	-6.4	.
O=C(NNC(=O)c1ccco1)c1ccc(NS(=O)(=O)c2cccs2)cc1	4.2	-12.0	-13.3	0.8	-2.1	9.5	.
CCCCn1nnnc1SCC(=O)Nc1ccc(F)cc1	-7.4	-6.0	12.5	0.4	-3.2	-2.3	.
O=c1c2ccccc2oc2ccc(C#CC3(O)CCCCC3)cc12	-161.5	-17.4	42.9	1.5	-8.6	-180.0	15.2
CCCc1nc2oc3c(NCCCN(C)C)ncnc3c2c2c1CCCC2	89.7*	8.6	38.6	2.2	0.0	-28.8	8.8
Cc1csc2nc(COC(=O)c3ccc(Cl)c([N+](=O)[O-])c3)cc(=O)n12	52.7*	8.4	-3.8	-1.3	-0.3	23.8	26.5
Cc1ccccc1-n1c(=O)cc(N2CCN(C(=O)c3ccco3)CC2)[nH]c1=O	-12.1	-3.8	-0.3	3.8	.	7.2	.
C=CCn1c(SCC(=O)NC23CC4CC(CC(C4)C2)C3)nc2cc(C(=O)O)ccc2c1=O	2.9	5.3	0.1	-0.7	-4.5	11.7	.
CC(C)(C)NC(=O)C(c1ccncc1)N(C(=O)C1CSC(=O)C1)c1ccccc1 (stereo not drawn)	-2.3	-0.4	-25.0	-1.9	0.1	-5.1	.
CCCC[C@@H](CN[C@H](C)CNC)NCC1CCC(C(C)(C)C)CC1 (stereo partly drawn)	52.6*	8.9	.	3.4	-6.5	18.5	25.9
Cc1ccc(-c2nc3sc4c(c3c(=O)n2N)CC(C)(C)OC4)cc1	-28.0	5.2	-3.0	3.1	-4.6	-38.4	.

Compound activity (PubChem)
